# Experiments:
# [1] = target: T1, Voltage-gated inwardly rectifying potassium channel KCNH2 (Homo sapiens, UniProt Q12809); assay: Binding affinity to human ERG1 expressed in Xenopus laevis oocytes assessed as half-saturation concentration; assay type: cell-based, Oocyte; details: read-out: Activity
# [2] = target: Voltage-gated inwardly rectifying potassium channel KCNH2 (Homo sapiens, UniProt Q12809, Y652A); assay: Activation of human ERG1 Y652A mutant expressed in Xenopus laevis oocytes assessed as slowing of tail current deactivation at 3 uM by two electrode voltage clamp technique; assay type: cell-based; details: oocyte
# Summary of the method: (§1)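 hERG1 (WT or point mutant) cRNA injected into Xenopus oocytes; two-electrode voltage clamp 1-5 days later. Bath: 96 mM NaCl, 2 mM KCl, 1 mM CaCl2, 2 mM MgCl2, 5 mM Hepes, pH 7.6. Holding potential -90 mV. Protocols repeated 10-15 min after adding compound to the bath, diluted from a 10 mM DMSO stock; one concentration per oocyte.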
# [3] = target: Voltage-gated inwardly rectifying potassium channel KCNH2 (Homo sapiens, UniProt Q12809, G628C/S631C); assay: Effect on human ERG1 G628C/S631C mutant expressed in Xenopus laevis oocytes at 3 uM by two electrode voltage clamp technique; assay type: cell-based; details: oocyte
# [4] = target: T2, Voltage-gated inwardly rectifying potassium channel KCNH2 (Homo sapiens, UniProt Q12809, L666A); assay: Activation of human ERG1 L666A mutant expressed in Xenopus laevis oocytes assessed as shifting of voltage dependence of inactivation towards positive potentials at 30 uM by two electrode voltage clamp technique; assay type: cell-based; details: oocyte; summary of the method: as §1
# [5] = target: T1, Voltage-gated inwardly rectifying potassium channel KCNH2; assay: Activation of human ERG1 isoform 1 expressed in Xenopus laevis oocytes assessed as shifting of voltage dependence of inactivation towards positive potentials by two electrode voltage clamp technique; assay type: cell-based, Oocyte; summary of the method: as §1
# [6] = target: Voltage-gated inwardly rectifying potassium channel KCNH2 (Homo sapiens, UniProt Q12809, L550A); assay: Activation of human ERG1 L550A mutant expressed in Xenopus laevis oocytes assessed as shifting of voltage dependence of inactivation towards positive potentials at 3 uM by two electrode voltage clamp technique; assay type: cell-based; details: oocyte; summary of the method: as §1
# [7] = target: T3, Voltage-gated inwardly rectifying potassium channel KCNH2 (Homo sapiens, UniProt Q12809, L553A); assay: (§2) Activation of human ERG1 L553A mutant expressed in Xenopus laevis oocytes assessed as slowing of tail current deactivation at 3 uM by two electrode voltage clamp technique; assay type: cell-based; details: oocyte; summary of the method: as §1
# [8] = target: T4, Voltage-gated inwardly rectifying potassium channel KCNH2 (Homo sapiens, UniProt Q12809, F557L); assay: (§3) Activation of human ERG1 F557L mutant expressed in Xenopus laevis oocytes assessed as slowing of tail current deactivation at 3 uM by two electrode voltage clamp technique; assay type: cell-based; details: oocyte; summary of the method: as §1
# [9] = target: T1, Voltage-gated inwardly rectifying potassium channel KCNH2; assay: Activation of human ERG1 isoform 1 expressed in Xenopus laevis oocytes assessed as shifting of voltage dependence of inactivation towards positive potentials at 3 uM by two electrode voltage clamp technique; assay type: cell-based; details: oocyte; summary of the method: as §1
# [10] = target: T5, Voltage-gated inwardly rectifying potassium channel KCNH2 (Homo sapiens, UniProt Q12809, N658A); assay: (§4) Activation of human ERG1 N658A mutant expressed in Xenopus laevis oocytes assessed as slowing of tail current deactivation at 3 uM by two electrode voltage clamp technique; assay type: cell-based; details: oocyte; summary of the method: as §1
# [11] = target: T3, Voltage-gated inwardly rectifying potassium channel KCNH2; assay: as §2; assay type: cell-based; details: oocyte; summary of the method: as §1; remark: listed apart in the source
# [12] = target: T5, Voltage-gated inwardly rectifying potassium channel KCNH2; assay: as §4; assay type: cell-based; details: oocyte; summary of the method: as §1; remark: listed apart in the source
# [13] = target: T6, Voltage-gated inwardly rectifying potassium channel KCNH2 (Homo sapiens, UniProt Q12809, V659A); assay: (§5) Activation of human ERG1 V659A mutant expressed in Xenopus laevis oocytes assessed as slowing of tail current deactivation at 3 uM by two electrode voltage clamp technique; assay type: cell-based; details: oocyte; summary of the method: as §1
# [14] = target: T1, Voltage-gated inwardly rectifying potassium channel KCNH2; assay: Activation of human ERG1 isoform 1 expressed in Xenopus laevis oocytes assessed as increase in peak tail current magnitude by two electrode voltage clamp technique; assay type: cell-based, Oocyte
# [15] = target: Voltage-gated inwardly rectifying potassium channel KCNH2 (Homo sapiens, UniProt Q12809, V549A); assay: Activation of human ERG1 V549A mutant expressed in Xenopus laevis oocytes assessed as shifting of voltage dependence of inactivation towards positive potentials at 3 uM by two electrode voltage clamp technique; assay type: cell-based; details: oocyte; summary of the method: as §1
# [16] = target: T1, Voltage-gated inwardly rectifying potassium channel KCNH2; assay: Activation of human ERG1 isoform 1 expressed in Xenopus laevis oocytes assessed as slowing of tail current deactivation by two electrode voltage clamp technique; assay type: cell-based; details: oocyte; summary of the method: as §1
# [17] = target: Voltage-gated inwardly rectifying potassium channel KCNH2 (Homo sapiens, UniProt Q12809, Y667A); assay: Activation of human ERG1 Y667A mutant expressed in Xenopus laevis oocytes assessed as shifting of voltage dependence of inactivation towards positive potentials at 3 uM by two electrode voltage clamp technique; assay type: cell-based; details: oocyte; summary of the method: as §1
# [18] = target: T1, Voltage-gated inwardly rectifying potassium channel KCNH2; assay: Activation of human ERG1 isoform 1 expressed in Xenopus laevis oocytes assessed as enhancement of current magnitude by two electrode voltage clamp technique; assay type: cell-based; details: oocyte
# [19] = target: T4, Voltage-gated inwardly rectifying potassium channel KCNH2; assay: as §3; assay type: cell-based; details: oocyte; summary of the method: as §1; remark: listed apart in the source
# [20] = target: Voltage-gated inwardly rectifying potassium channel KCNH2 (Homo sapiens, UniProt Q12809, I662A); assay: Activation of human ERG1 I662A mutant expressed in Xenopus laevis oocytes assessed as shifting of voltage dependence of inactivation towards positive potentials at 3 uM by two electrode voltage clamp technique; assay type: cell-based; details: oocyte; summary of the method: as §1
# [21] = target: T2, Voltage-gated inwardly rectifying potassium channel KCNH2; assay: Activation of human ERG1 L666A mutant expressed in Xenopus laevis oocytes assessed as shifting of voltage dependence of inactivation towards positive potentials at 3 uM by two electrode voltage clamp technique; assay type: cell-based; details: oocyte; summary of the method: as §1
# [22] = target: T1, Voltage-gated inwardly rectifying potassium channel KCNH2; assay: Activation of human ERG1 isoform 1 expressed in Xenopus laevis oocytes assessed as shifting of voltage dependence of inactivation towards positive potentials at 30 uM by two electrode voltage clamp technique; assay type: cell-based; details: oocyte; summary of the method: as §1
# [23] = target: T1, Voltage-gated inwardly rectifying potassium channel KCNH2; assay: Activation of human ERG1 isoform 1 expressed in Xenopus laevis oocytes assessed as shifting of voltage dependence of inactivation towards positive potentials at 1 uM by two electrode voltage clamp technique; assay type: cell-based; details: oocyte; summary of the method: as §1
# [24] = target: T1, Voltage-gated inwardly rectifying potassium channel KCNH2; assay: Activation of human ERG1 expressed in CHO cells assessed as enhancement of current magnitude at 10 uM by two electrode voltage clamp technique; assay type: cell-based
# [25] = target: T1, Voltage-gated inwardly rectifying potassium channel KCNH2; assay: Activation of human ERG1 isoform 1 expressed in Xenopus laevis oocytes assessed as shifting of voltage dependence of inactivation towards positive potentials at 10 uM by two electrode voltage clamp technique; assay type: cell-based; details: oocyte; summary of the method: as §1
# [26] = target: T6, Voltage-gated inwardly rectifying potassium channel KCNH2; assay: as §5; assay type: cell-based; details: oocyte; summary of the method: as §1; remark: listed apart in the source
# [27] = target: T4, Voltage-gated inwardly rectifying potassium channel KCNH2; assay: Activation of human ERG1 F557L mutant expressed in Xenopus laevis oocytes assessed as shifting of voltage dependence of inactivation towards positive potentials at 30 uM by two electrode voltage clamp technique; assay type: cell-based; details: oocyte; summary of the method: as §1
# [28] = target: T2, Voltage-gated inwardly rectifying potassium channel KCNH2; assay: Inhibition of human ERG1 L666A mutant expressed in Xenopus laevis oocytes assessed as decrease in current amplitude by two electrode voltage clamp technique; assay type: cell-based; details: oocyte; summary of the method: as §1
smiles,measurement,setting,value
COc1ccc2nccc(C(=O)CC[C@@H]3CCN(CC#Cc4cc(F)cc(F)c4F)C[C@@H]3C(=O)O)c2c1,Kd,[1],9.4 µM
same,Activity,[2],Active
same,Activity,[3],Not Active
same,Activity,[4],< 10 mV
same,EC50,[5],8 µM
same,Activity,[6],Active
same,Activity,[7],Not Active
same,Activity,[8],Not Active
same,Activity,[9],17.2 mV
same,Activity,[10],Not Active
same,Activity,[11],Not Active
same,Activity,[12],Not Active
same,Activity,[13],Not Active
same,EC50,[14],15 µM
same,Activity,[15],Active
same,Activity,[16],Active
same,Activity,[17],Active
same,Activity,[18],Active
same,Activity,[19],Not Active
same,Activity,[20],Active
same,Activity,[21],Active
same,Activity,[22],36.9 mV
same,Activity,[23],10.2 mV
same,Activity,[24],15%
same,Activity,[25],28 mV
same,Activity,[26],Not Active
same,Activity,[27],< 10 mV
same,Activity,[28],Active

# — ChEMBL document CHEMBL1147066, “Structural basis of action for a human ether-a-go-go-related gene 1 potassium channel activator” (Proc Natl Acad Sci U S A, 2007)
